Reference: the M2OR odorant receptor database
Residue numbers refer to the chain shown, from its start.

What was measured:
Settings in all cases: stereoisomer not certain
OR2G2 (Homo sapiens) = target: T1, OR2G2 (Homo sapiens) (UniProt Q8NGZ5)
T1 sequence (whole entry): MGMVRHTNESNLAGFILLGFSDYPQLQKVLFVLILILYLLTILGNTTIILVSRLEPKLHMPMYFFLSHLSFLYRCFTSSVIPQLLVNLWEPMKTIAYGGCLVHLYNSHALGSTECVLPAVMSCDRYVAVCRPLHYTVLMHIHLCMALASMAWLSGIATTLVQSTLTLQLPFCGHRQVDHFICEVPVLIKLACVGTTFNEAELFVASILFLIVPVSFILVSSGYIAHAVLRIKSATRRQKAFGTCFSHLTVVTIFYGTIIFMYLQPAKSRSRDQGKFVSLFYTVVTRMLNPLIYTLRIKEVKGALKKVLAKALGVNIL
Method in brief: (§1)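 Transient luciferase assays in mammalian cell lines were common, though methods varied by source. The values come from published papers and their supplementary material, with extra details from the original authors when needed. Responsive refers to a measured signal the original authors judged statistically different from baseline, and non-responsive (inactive) to the remainder.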

OR2F1 (Homo sapiens) = target: T2, OR2F1 (Homo sapiens) (UniProt Q13607)
T2 sequence (whole entry): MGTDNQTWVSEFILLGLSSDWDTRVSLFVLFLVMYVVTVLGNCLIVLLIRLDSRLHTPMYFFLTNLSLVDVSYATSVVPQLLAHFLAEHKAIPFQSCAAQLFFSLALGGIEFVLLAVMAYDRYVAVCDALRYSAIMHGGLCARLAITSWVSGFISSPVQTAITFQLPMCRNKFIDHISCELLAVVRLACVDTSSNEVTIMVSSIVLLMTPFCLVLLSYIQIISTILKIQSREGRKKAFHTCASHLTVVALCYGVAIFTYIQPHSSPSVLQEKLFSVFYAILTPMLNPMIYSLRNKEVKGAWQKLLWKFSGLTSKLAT
Method in brief: as §1

OR2F2 (Homo sapiens) = target: T3, OR2F2 (Homo sapiens) (UniProt O95006)
T3 sequence (whole entry): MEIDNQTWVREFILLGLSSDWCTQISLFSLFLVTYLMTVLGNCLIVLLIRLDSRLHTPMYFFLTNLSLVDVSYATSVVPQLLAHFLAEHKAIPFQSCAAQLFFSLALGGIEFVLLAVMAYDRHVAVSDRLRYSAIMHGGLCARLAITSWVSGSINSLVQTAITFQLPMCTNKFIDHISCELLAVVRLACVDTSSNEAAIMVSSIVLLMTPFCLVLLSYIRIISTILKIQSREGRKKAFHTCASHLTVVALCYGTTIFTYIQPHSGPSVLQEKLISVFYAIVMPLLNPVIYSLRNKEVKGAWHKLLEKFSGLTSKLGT
Method in brief: as §1

OR2G2 L167P R236G = tested on: T4, OR2G2 L167P R236G
T4 sequence (whole entry): T1 sequence (whole entry) with L167P, R236G
Method in brief: as §1

OR2G3 (Homo sapiens) = target: T5, OR2G3 (Homo sapiens) (UniProt Q8NGZ4)
T5 sequence (whole entry): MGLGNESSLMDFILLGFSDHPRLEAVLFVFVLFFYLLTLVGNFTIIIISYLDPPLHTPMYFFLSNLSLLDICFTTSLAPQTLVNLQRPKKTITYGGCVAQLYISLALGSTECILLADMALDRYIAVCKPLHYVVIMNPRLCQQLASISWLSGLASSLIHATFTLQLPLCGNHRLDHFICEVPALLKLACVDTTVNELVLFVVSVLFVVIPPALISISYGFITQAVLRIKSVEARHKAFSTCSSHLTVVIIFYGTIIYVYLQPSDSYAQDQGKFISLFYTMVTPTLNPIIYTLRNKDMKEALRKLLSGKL
Method in brief: as §1

OR2G3 I289V = tested on: T6, OR2G3 I289V
T6 sequence (whole entry): T5 sequence (whole entry) with I289V
Method in brief: as §1

OR2G6 (Homo sapiens) = target: T7, OR2G6 (Homo sapiens) (UniProt Q5TZ20)
T7 sequence (whole entry): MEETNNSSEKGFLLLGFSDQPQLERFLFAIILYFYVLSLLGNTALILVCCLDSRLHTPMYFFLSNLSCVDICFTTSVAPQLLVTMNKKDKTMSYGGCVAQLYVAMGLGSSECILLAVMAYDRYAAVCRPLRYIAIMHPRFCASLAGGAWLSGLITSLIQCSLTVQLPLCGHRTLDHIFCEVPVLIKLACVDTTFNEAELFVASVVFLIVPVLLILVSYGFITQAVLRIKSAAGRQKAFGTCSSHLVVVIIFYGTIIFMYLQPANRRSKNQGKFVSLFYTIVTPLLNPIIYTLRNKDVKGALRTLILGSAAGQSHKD
Method in brief: as §1

OR2H1 (Homo sapiens) = target: T8, OR2H1 (Homo sapiens) (UniProt Q9GZK4)
T8 sequence (whole entry): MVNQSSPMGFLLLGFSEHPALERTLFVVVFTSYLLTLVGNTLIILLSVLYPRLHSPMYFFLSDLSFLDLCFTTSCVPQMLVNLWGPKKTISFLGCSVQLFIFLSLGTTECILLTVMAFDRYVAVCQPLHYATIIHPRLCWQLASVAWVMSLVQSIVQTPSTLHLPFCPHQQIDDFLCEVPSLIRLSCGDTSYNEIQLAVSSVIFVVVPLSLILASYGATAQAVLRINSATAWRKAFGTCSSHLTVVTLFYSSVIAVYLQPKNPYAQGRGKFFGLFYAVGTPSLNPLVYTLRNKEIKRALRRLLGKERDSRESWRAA
Method in brief: as §1

OR2H2 (Homo sapiens) = target: T9, OR2H2 (Homo sapiens) (UniProt O95918)
T9 sequence (whole entry): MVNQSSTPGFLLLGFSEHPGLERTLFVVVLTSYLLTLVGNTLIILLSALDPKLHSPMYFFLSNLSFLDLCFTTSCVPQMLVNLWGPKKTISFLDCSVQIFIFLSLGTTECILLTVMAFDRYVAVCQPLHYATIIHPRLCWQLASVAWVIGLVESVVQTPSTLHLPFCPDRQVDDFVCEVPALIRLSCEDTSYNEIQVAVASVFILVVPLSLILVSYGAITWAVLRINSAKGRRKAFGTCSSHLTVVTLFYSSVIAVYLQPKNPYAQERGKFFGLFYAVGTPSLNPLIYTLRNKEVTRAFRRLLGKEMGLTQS
Method in brief: as §1

OR2H2 = tested on: T10, OR2H2
T10 sequence (whole entry): T9 sequence (whole entry) with L30F, A48V
Method in brief: as §1

OR2J1 (Homo sapiens) = target: T11, OR2J1 (Homo sapiens) (UniProt Q9GZK6)
T11 sequence (whole entry): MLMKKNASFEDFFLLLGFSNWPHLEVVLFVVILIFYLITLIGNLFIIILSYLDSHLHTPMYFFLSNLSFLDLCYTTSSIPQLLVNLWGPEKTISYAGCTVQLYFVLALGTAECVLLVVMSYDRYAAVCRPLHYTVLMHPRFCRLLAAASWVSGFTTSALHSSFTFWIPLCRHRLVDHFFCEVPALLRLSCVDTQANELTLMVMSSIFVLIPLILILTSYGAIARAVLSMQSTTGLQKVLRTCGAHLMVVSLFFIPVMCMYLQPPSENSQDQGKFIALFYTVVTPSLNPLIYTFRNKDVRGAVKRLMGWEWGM
Method in brief: as §1

OR2J1 L14I V182A = tested on: T12, OR2J1 L14I V182A
T12 sequence (whole entry): T11 sequence (whole entry) with L14I, V182A
Method in brief: as §1

OR2J2 (Homo sapiens) = target: T13, OR2J2 (Homo sapiens) (UniProt O76002)
T13 sequence (whole entry): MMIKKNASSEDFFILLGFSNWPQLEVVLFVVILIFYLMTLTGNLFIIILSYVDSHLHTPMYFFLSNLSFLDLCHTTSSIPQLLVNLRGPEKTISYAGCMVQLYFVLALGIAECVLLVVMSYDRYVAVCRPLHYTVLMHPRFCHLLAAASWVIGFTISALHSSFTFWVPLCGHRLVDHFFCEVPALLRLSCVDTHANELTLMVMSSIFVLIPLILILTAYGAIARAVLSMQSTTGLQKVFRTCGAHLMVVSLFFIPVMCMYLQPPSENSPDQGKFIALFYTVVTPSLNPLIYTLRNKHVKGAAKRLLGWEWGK
Method in brief: as §1

OR2J3 (Homo sapiens) = target: T14, OR2J3 (Homo sapiens) (UniProt O76001)
T14 sequence (whole entry): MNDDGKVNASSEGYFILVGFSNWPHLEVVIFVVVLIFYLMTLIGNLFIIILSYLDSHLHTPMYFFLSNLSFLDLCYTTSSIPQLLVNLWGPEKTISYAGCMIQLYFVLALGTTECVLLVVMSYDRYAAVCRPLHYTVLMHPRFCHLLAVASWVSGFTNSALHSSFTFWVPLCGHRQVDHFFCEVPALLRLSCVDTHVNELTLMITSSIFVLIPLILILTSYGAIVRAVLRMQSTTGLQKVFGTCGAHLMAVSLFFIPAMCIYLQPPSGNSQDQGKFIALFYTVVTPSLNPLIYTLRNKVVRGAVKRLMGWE
Method in brief: as §1

OR2J3 = tested on: T15, OR2J3
T15 sequence (whole entry): T14 sequence (whole entry) with V228I, I261M
Method in brief: as §1

OR2K2 (Homo sapiens) = target: T16, OR2K2 (Homo sapiens) (UniProt Q8NGT1)
T16 sequence (whole entry): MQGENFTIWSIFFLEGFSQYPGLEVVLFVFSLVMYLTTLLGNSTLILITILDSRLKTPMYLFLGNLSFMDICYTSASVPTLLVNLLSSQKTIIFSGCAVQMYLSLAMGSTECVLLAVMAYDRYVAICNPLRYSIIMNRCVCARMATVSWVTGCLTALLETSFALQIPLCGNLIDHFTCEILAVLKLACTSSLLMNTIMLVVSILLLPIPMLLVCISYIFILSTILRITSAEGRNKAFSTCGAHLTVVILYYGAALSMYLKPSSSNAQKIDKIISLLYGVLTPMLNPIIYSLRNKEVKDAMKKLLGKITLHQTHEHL
Method in brief: as §1

OR2J2 = tested on: T17, OR2J2
T17 sequence (whole entry): T13 sequence (whole entry) with H74Y, A111T, A146V, A218T
Method in brief: as §1

OR2J1 [1] = tested on: OR2J1
Method in brief: as §1
Target sequence in this assay (as listed by the source): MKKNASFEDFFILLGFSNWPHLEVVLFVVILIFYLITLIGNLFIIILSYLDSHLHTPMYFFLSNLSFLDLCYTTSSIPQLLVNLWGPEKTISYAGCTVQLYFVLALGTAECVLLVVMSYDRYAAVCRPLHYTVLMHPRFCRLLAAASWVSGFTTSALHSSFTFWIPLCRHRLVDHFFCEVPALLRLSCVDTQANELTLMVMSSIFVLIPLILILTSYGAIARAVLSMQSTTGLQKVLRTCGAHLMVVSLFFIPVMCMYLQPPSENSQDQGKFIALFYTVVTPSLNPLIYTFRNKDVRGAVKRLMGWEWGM

OR2J1 [2] = tested on: OR2J1; remark: listed apart in the source
Method in brief: as §1

Measured: odorant receptor agonist call;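 note: active if original authors judged signal statistically different from baseline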

CCC(=O)C=CC1C(C)=CCCC1(C)C (stereo not drawn)
inactive: OR2G2 (Homo sapiens)

CCCCCCC=CCCC=O
inactive: OR2F1 (Homo sapiens) | OR2F2 (Homo sapiens) | OR2G2 (Homo sapiens) | OR2G2 L167P R236G | OR2G3 (Homo sapiens) | OR2G3 I289V | OR2G6 (Homo sapiens) | OR2H1 (Homo sapiens) | OR2H2 (Homo sapiens) | OR2H2 | OR2J1 (Homo sapiens) | OR2J1 L14I V182A | OR2J2 (Homo sapiens) | OR2J3 (Homo sapiens) | OR2J3 | OR2K2 (Homo sapiens)

CC1=CCC2CC1C2(C)C (stereo not drawn)
inactive: OR2G2 (Homo sapiens)

CCCCC1CCC(=O)O1 (stereo not drawn)
inactive: OR2G2 (Homo sapiens)

CCCCCCCCC(OC(C)=O)OC(C)=O
inactive: OR2G2 (Homo sapiens)

CCCCCC(=O)C(C)C(C)=O (stereo not drawn)
inactive: OR2F1 (Homo sapiens) | OR2F2 (Homo sapiens) | OR2G2 (Homo sapiens) | OR2G3 (Homo sapiens) | OR2G6 (Homo sapiens) | OR2H1 (Homo sapiens) | OR2H2 (Homo sapiens) | OR2J1 (Homo sapiens) | OR2J2 (Homo sapiens) | OR2J3 (Homo sapiens) | OR2K2 (Homo sapiens)

CC1CCCCCCCCCCCCC(=O)C1 (stereo not drawn)
inactive: OR2F1 (Homo sapiens) | OR2F2 (Homo sapiens) | OR2G2 (Homo sapiens) | OR2G3 (Homo sapiens) | OR2G6 (Homo sapiens) | OR2H1 (Homo sapiens) | OR2H2 (Homo sapiens) | OR2J1 (Homo sapiens) | OR2J2 (Homo sapiens) | OR2J3 (Homo sapiens) | OR2K2 (Homo sapiens)

CCCCCC(S)C(C)CO (stereo not drawn)
inactive: OR2F1 (Homo sapiens) | OR2F2 (Homo sapiens) | OR2G2 (Homo sapiens) | OR2G3 (Homo sapiens) | OR2G6 (Homo sapiens) | OR2H1 (Homo sapiens) | OR2H2 (Homo sapiens) | OR2J1 (Homo sapiens) | OR2J2 (Homo sapiens) | OR2J3 (Homo sapiens) | OR2K2 (Homo sapiens)

CCCC(C)C(=O)OCC (stereo not drawn)
inactive: OR2G2 (Homo sapiens)

CC1=C(O)C(=O)C(C)O1 (stereo not drawn)
inactive: OR2F1 (Homo sapiens) | OR2F2 (Homo sapiens) | OR2G2 (Homo sapiens) | OR2G2 L167P R236G | OR2G3 (Homo sapiens) | OR2G3 I289V | OR2G6 (Homo sapiens) | OR2H1 (Homo sapiens) | OR2H2 (Homo sapiens) | OR2H2 | OR2J1 (Homo sapiens) | OR2J1 L14I V182A | OR2J2 | OR2J3 (Homo sapiens) | OR2J3 | OR2K2 (Homo sapiens)

CCCC(C)=CC(=O)O
inactive: OR2J1 [1] | OR2J1 [2]

O=c1ccc2ccccc2o1
inactive: OR2J1 [2]
